Three compounds from paper PMC3295204 (Journal of Medicinal Chemistry, 2012) can be followed below.

For data set [1], the system named is PSA secretion (AR signaling) in LNCaP cells. The data set can be described thus: Secreted PSA ELISA in LNCaP cells. It is filed as cell-based, human. The gist of the method: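 Media were renewed every second day, and supernatants collected at day 5 for human PSA sandwich ELISA: sample 2 h at RT, HRP-conjugate antibody 2 h at RT, TMB 30 min, then 2 N H2SO4 stop. OD 450 minus 540 nm was interpolated from a standard curve. Two experiments, SEM n = 4.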

In data set [2] the test system is LNCaP cells. The data set can be described thus: Hormone-dependent cell proliferation in androgen-deprived LNCaP cells. It is filed as cell-based, human. The gist of the method: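 LNCaP cells were androgen-deprived for 48 h in phenol red-free RPMI with 10% charcoal-stripped FBS. They were seeded at 2 × 10^4 cells/mL in triplicate and treated with test compound ± 0.1 nM DHT (0.1% DMSO final), with a vehicle control. Media and treatments were renewed every second day after two PBS washes. Proliferation was read by AlamarBlue at 5 days. Two independent experiments, SEM n = 6.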

Data set [3] has as its target T1, progesterone receptor (PR) (Homo sapiens, UniProt P06401).
T1 sequence (P06401 679-933 limits assumed): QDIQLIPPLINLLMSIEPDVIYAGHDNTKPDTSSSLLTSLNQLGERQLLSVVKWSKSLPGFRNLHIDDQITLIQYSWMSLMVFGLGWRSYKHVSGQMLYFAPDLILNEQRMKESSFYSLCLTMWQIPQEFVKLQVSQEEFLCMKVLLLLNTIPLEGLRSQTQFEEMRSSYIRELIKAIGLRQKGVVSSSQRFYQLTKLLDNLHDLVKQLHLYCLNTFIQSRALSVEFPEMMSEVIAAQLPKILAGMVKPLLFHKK
The data set can be described thus: TR-FRET SRC1-4 coactivator displacement from progesterone-PR complex. Particulars: AR vs PR. The data set is classed as biochemical. The method, boiled down: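 TR-FRET coactivator-recruitment assay with LBD and Tb anti-GST antibody. Agonist was set at its EC80 from a prior agonist-mode run: DHT for AR-LBD (test compound 100 μM–45 nM), progesterone for PR (100–1 μM). Buffer had 1% DMSO, 5 mM DTT and 0.01% Triton X-100; incubation was 2–4 h at RT in the dark. […] Two experiments in triplicate.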

Data set [4] is described as follows: Cell viability. Particulars: human, LNCaP cells (androgen-dependent prostate cancer cell line). It is filed as cell-based.
The nature of data set [5]: Cell viability. The data set is classed as cell-based. Particulars: human, PWR-1E cells (normal prostatic epithelia cell line).
The nature of data set [6]: Cell viability. Particulars: human, PC-3 cells (androgen-independent prostate cancer cell line). It is filed as cell-based, human.
Data set [7] relates to PC-3 cells. The data set can be described thus: Cell viability. The conditions noted are these: PC-3, 50 μM, 24 h. The data set is classed as cell-based, human.

Take `COc1cc(/C=N/NC(=O)c2cc3c(ccc4ccccc43)o2)cc(OC)c1O` [Compound 5]: the “effect on CPA partial agonist activity (secreted PSA)” value in data set [1] (10 μM, androgen-deprived LNCaP) was “antagonize CPA partial agonist activity”. Further, in data set [1] (LNCaP, ELISA), the “effect on DHT-induced PSA secretion” value is given as “reduce DHT-induced PSA secretion in a dose–response fashion”. Besides, the “agonist activity (PSA without hormone stimulation)” value in data set [1] (androgen-deprived LNCaP, tested concentrations) is “no detectable agonist or partial agonist activity”. For the same compound, the “tolerability in LNCaP cells” value in data set [2] (5 days of treatment at 10 and 20 μM) is recorded as “well-tolerated”. Further, the “effect on DHT-treated cell count” value in data set [2] (5 days, 10 and 20 μM, 0.1 nM DHT) is recorded as “specific reduction in DHT-treated cell count”. Moreover, the “binding selectivity for AR over PR” value in data set [3] was “comparable affinity”.
For `O=C(N/N=C/c1cc(Br)ccc1O)c1cc2ccccc2cc1O` [Compound 4], the viability at 24 h, 50 µM in data set [4], in data set [5] and in data set [6] was 50 to 60% each time. Further, the “binding selectivity for AR over PR” value in data set [3] is reported as “approximately 2 fold”.
With `CC(=O)O[C@]1(C(C)=O)CC[C@H]2[C@@H]3C=C(Cl)C4=CC(=O)[C@@H]5C[C@@H]5[C@]4(C)[C@H]3CC[C@@]21C` [CPA, cyproterone acetate, reference compound], the cell viability entry in data set [7] is given as “minor effect”.
